“And” between values parts separate entries of the source, which are not always exact repeats. Identical values can stand only once.
Columns and labels:
U2OS = assay: Multiplex assay against U2OS; assay type: toxicity, cell-based; conditions: human
Summary of the method: (§1)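 Live cells carried four stains from seeding: Hoechst33342, BioTracker Green Microtubule Cytoskeleton Dye, MitoTracker Red and Annexin V Alexa Fluor 680. They were imaged on a CQ1 microscope at 37°C and 5% CO2 after compound addition. Using CellPathfinder machine-learning gating, cells were split into Hoechst high-intensity objects or normal cells, normal cells into healthy, pyknosed or fragmented nuclei, and pyknosed cells into mitotic or apoptotic; tubulin, mitochondrial-mass and membrane-permeability phenotypes are per cents of healthy-nucleus cells.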

Fibroblast = assay: Multiplex assay against human fibroblast; assay type: toxicity, cell-based; summary of the method: as §1
[1] = 24 h, 1 µM, compound concentration 1 uM
[2] = 24 h, 10 µM, compound concentration 10 uM
[3] = 48 h, 1 µM, compound concentration 1 uM
[4] = 48 h, 10 µM, compound concentration 10 uM
[5] = 12 h, 1 µM, compound concentration 1 uM
[6] = 12 h, 10 µM, compound concentration 10 uM

For N#Cc1c(N)nc(SCc2csc(-c3ccc(Cl)cc3)n2)c(C#N)c1-c1ccc(OCCO)cc1 [CAPADENOSON], the “Population Tubulin-Different-Phenotype (%)” value (U2OS; [1]) was 6% and 2%, the “Total Cell Count” value (U2OS; [1]) was 263 and 176 and the “Population Apoptotic (%)” value (U2OS; [2]) was 71% and 69%. For the same compound, the “Population Fragmented Nuclei (%)” value (U2OS; [2]) was 36% and 25%, the “Population Healthy Nuclei (%)” value (U2OS; [2]) was 37% and 49% and the “Population Hoechst High Intensity Objects (%)” value (U2OS; [2]) was 5% and 2%. The “Population Membrane Permeable-Phenotype (%)” value (U2OS; [2]) was 47% and 34%, the “Population Mitochondria Different-Phenotype (%)” value (U2OS; [2]) was 38% and 58% and the “Population Mitotic Cells (%)” value (U2OS; [2]) was 28% and 30%. The “Population Normal (%)” value (U2OS; [2]) was 94% and 97%, the “Population Pyknosed Nuclei (%)” value (U2OS; [2]) was 26% and 24% and the “Population Tubulin-Different-Phenotype (%)” value (U2OS; [2]) was 47% and 60%. The “Total Cell Count” value (U2OS; [2]) was 253 and 95, the “Population Apoptotic (%)” value (U2OS; [3]) was 80% and 84% and the “Population Fragmented Nuclei (%)” value (U2OS; [3]) was 23% and 12%. For the same compound, the “Population Healthy Nuclei (%)” value (U2OS; [3]) was 67% and 79%, the “Population Hoechst High Intensity Objects (%)” value (U2OS; [3]) was 3% and 0% and the “Population Membrane Permeable-Phenotype (%)” value (U2OS; [3]) was 9% and 6%. The “Population Mitochondria Different-Phenotype (%)” value (U2OS; [3]) was 6% and 3%, the “Population Mitotic Cells (%)” value (U2OS; [3]) was 20% and 15% and the “Population Normal (%)” value (U2OS; [3]) was 96% and 99%. For the same compound, the “Population Pyknosed Nuclei (%)” value (U2OS; [3]) was 8%, the “Population Tubulin-Different-Phenotype (%)” value (U2OS; [3]) was 6% and 5% and the “Total Cell Count” value (U2OS; [3]) was 355 and 220. The “Population Apoptotic (%)” value (U2OS; [4]) was 86% and 66%, the “Population Fragmented Nuclei (%)” value (U2OS; [4]) was 44% and 30% and the “Population Healthy Nuclei (%)” value (U2OS; [4]) was 30% and 49%. For the same compound, the “Population Hoechst High Intensity Objects (%)” value (U2OS; [4]) was 5% and 4%, the “Population Membrane Permeable-Phenotype (%)” value (U2OS; [4]) was 46% and 45% and the “Population Mitochondria Different-Phenotype (%)” value (U2OS; [4]) was 31% and 45%. The “Population Mitotic Cells (%)” value (U2OS; [4]) was 13% and 33%, the “Population Normal (%)” value (U2OS; [4]) was 94% and 95% and the “Population Pyknosed Nuclei (%)” value (U2OS; [4]) was 25% and 20%. The “Population Tubulin-Different-Phenotype (%)” value (U2OS; [4]) was 37% and 50%, the “Total Cell Count” value (U2OS; [4]) was 285 and 109 and the “Population Apoptotic (%)” value (Fibroblast; [5]) was 43% and 27%. The “Population Healthy Nuclei (%)” value (Fibroblast; [5]) was 80% and 43%, the “Population Hoechst High Intensity Objects (%)” value (Fibroblast; [5]) was 2% and 1% and the “Population Membrane Permeable-Phenotype (%)” value (Fibroblast; [5]) was 0% and 5%. The “Population Mitochondria Different-Phenotype (%)” value (Fibroblast; [5]) was 10% and 11%, the “Population Mitotic Cells (%)” value (Fibroblast; [5]) was 56% and 72% and the “Population Normal (%)” value (Fibroblast; [5]) was 97% and 98%. For the same compound, the “Population Pyknosed Nuclei (%)” value (Fibroblast; [5]) was 11% and 25%, the “Population Tubulin-Different-Phenotype (%)” value (Fibroblast; [5]) was 38% and 55% and the “Total Cell Count” value (Fibroblast; [5]) was 139 and 157. The “Population Apoptotic (%)” value (Fibroblast; [6]) was 31% and 41%, the “Population Fragmented Nuclei (%)” value (Fibroblast; [6]) was 23% and 41% and the “Population Healthy Nuclei (%)” value (Fibroblast; [6]) was 50% and 29%. For the same compound, the “Population Hoechst High Intensity Objects (%)” value (Fibroblast; [6]) was 1% and 8%, the “Population Membrane Permeable-Phenotype (%)” value (Fibroblast; [6]) was 0% and 20% and the “Population Mitochondria Different-Phenotype (%)” value (Fibroblast; [6]) was 10% and 14%. For the same compound, the “Population Mitotic Cells (%)” value (Fibroblast; [6]) was 68% and 58%, the “Population Normal (%)” value (Fibroblast; [6]) was 98% and 91% and the “Population Pyknosed Nuclei (%)” value (Fibroblast; [6]) was 25% and 29%. For the same compound, the “Population Tubulin-Different-Phenotype (%)” value (Fibroblast; [6]) was 80% and 97%, the “Total Cell Count” value (Fibroblast; [6]) was 172 and 128 and the “Population Apoptotic (%)” value (Fibroblast; [1]) was 72% and 48%. For the same compound, the “Population Healthy Nuclei (%)” value (Fibroblast; [1]) was 80% and 44%, the “Population Hoechst High Intensity Objects (%)” value (Fibroblast; [1]) was 1% and 4% and the “Population Membrane Permeable-Phenotype (%)” value (Fibroblast; [1]) was 0% and 6%. For the same compound, the “Population Mitotic Cells (%)” value (Fibroblast; [1]) was 27% and 51%, the “Population Normal (%)” value (Fibroblast; [1]) was 98% and 95% and the “Population Pyknosed Nuclei (%)” value (Fibroblast; [1]) was 8% and 20%. The “Population Tubulin-Different-Phenotype (%)” value (Fibroblast; [1]) was 34% and 71%, the “Total Cell Count” value (Fibroblast; [1]) was 139 and 148 and the “Population Apoptotic (%)” value (Fibroblast; [2]) was 38% and 41%. For the same compound, the “Population Fragmented Nuclei (%)” value (Fibroblast; [2]) was 26% and 43%, the “Population Healthy Nuclei (%)” value (Fibroblast; [2]) was 52% and 28% and the “Population Hoechst High Intensity Objects (%)” value (Fibroblast; [2]) was 2% and 6%. For the same compound, the “Population Membrane Permeable-Phenotype (%)” value (Fibroblast; [2]) was 0% and 17%, the “Population Mitochondria Different-Phenotype (%)” value (Fibroblast; [2]) was 26% and 25% and the “Population Mitotic Cells (%)” value (Fibroblast; [2]) was 61% and 58%. The “Population Normal (%)” value (Fibroblast; [2]) was 97% and 93%, the “Population Pyknosed Nuclei (%)” value (Fibroblast; [2]) was 20% and 27% and the “Population Tubulin-Different-Phenotype (%)” value (Fibroblast; [2]) was 67% and 94%. For the same compound, the “Total Cell Count” value (Fibroblast; [2]) was 179 and 131, the “Population Apoptotic (%)” value (Fibroblast; [3]) was 88% and 69% and the “Population Fragmented Nuclei (%)” value (Fibroblast; [3]) was 16% and 38%. The “Population Healthy Nuclei (%)” value (Fibroblast; [3]) was 77% and 43%, the “Population Hoechst High Intensity Objects (%)” value (Fibroblast; [3]) was 2% and the “Population Membrane Permeable-Phenotype (%)” value (Fibroblast; [3]) was 0% and 6%. The “Population Mitochondria Different-Phenotype (%)” value (Fibroblast; [3]) was 7% and 12%, the “Population Mitotic Cells (%)” value (Fibroblast; [3]) was 11% and 30% and the “Population Normal (%)” value (Fibroblast; [3]) was 97%. For the same compound, the “Population Pyknosed Nuclei (%)” value (Fibroblast; [3]) was 6% and 17%, the “Population Tubulin-Different-Phenotype (%)” value (Fibroblast; [3]) was 37% and 60% and the “Total Cell Count” value (Fibroblast; [3]) was 147 and 151. For the same compound, the “Population Apoptotic (%)” value (Fibroblast; [4]) was 81% and 36%, the “Population Fragmented Nuclei (%)” value (Fibroblast; [4]) was 32% and 57% and the “Population Healthy Nuclei (%)” value (Fibroblast; [4]) was 53% and 29%. For the same compound, the “Population Hoechst High Intensity Objects (%)” value (Fibroblast; [4]) was 2% and 0%, the “Population Membrane Permeable-Phenotype (%)” value (Fibroblast; [4]) was 0% and 11% and the “Population Mitochondria Different-Phenotype (%)” value (Fibroblast; [4]) was 32% and 30%. For the same compound, the “Population Normal (%)” value (Fibroblast; [4]) was 97% and 100%, the “Population Pyknosed Nuclei (%)” value (Fibroblast; [4]) was 14% and 13% and the “Population Tubulin-Different-Phenotype (%)” value (Fibroblast; [4]) was 78% and 95%. The “Total Cell Count” value (Fibroblast; [4]) was 187 and 142.

Reference: ChEMBL document CHEMBL5724801, “EUbOPEN Chemogenomics Library - Multiplex” (2024)
